Paper PMC11112339 (iScience, 2024)
“Also recorded” adds a separate entry of the source. Blank lines part the entries; values can stand above or below the molecule they belong to.

Tests used:
non-tumor (NT) organoids = test: Organoid viability, CellTiter-Glo 3D; format: cell-based, human; details: 72 h
Outline: (§1)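 Organoids came from dissociated patient tumour (iCCA) or non-tumour biopsies, embedded in reduced-growth-factor BME droplets with expansion medium. After 3 days, test compound was added at graded concentrations in expansion medium with 0.02% Tween20 for 72 h. Viability was read by CellTiter-Glo 3D luminescence as % of DMSO-treated organoids, with ≥3 independent experiments. EC50 (tumour organoids) came from nonlinear regression.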

Tumor (iCCA) organoids = test: Organoid viability, CellTiter-Glo 3D; format: cell-based, human; details: 72 h; for EC50: Homo sapiens, read-out: EC50, iCCA-derived organoids growth
Outline: as §1

mVDAC1 wild-type [1] = target: T1, mVDAC1 wild-type (Mus musculus, UniProt Q60932); test: Fluorescence polarization, NADH binding to purified VDAC1; details: read-out: KD of NADH, VDAC1 wild-type; 5 μM NADH titrated with protein; Hill fit
Outline: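 NADH at 5 μM was titrated with increasing recombinant refolded mVDAC1 in 20 mM Tris, 50 mM NaCl, 0.1% LDAO, pH 8.0. NADH intrinsic fluorescence was read at ex 355 / em 460 nm. FP was computed from parallel and perpendicular intensities. KD came from a nonlinear Hill fit of FP against protein concentration, in triplicate.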

mVDAC1 N238F = mVDAC1 N238F (Mus musculus, UniProt Q60932, N251F); test: Thermal denaturation; format: binding; details: small molecule 1 mM in DMF; mean ± SEM n=3
Outline: (§2)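 Wild-type or mutant refolded mVDAC1 (0.9 mg/ml final in 20 mM Tris-HCl, 50 mM NaCl, 0.1% LDAO, pH 8.0) was pretreated 1 h at 4°C with 1 mM test compound or 0.5% DMF. It was heated in capillaries from 35 to 95°C at 30°C/min while tryptophan fluorescence was read at 330/350 nm. Ti was the first-derivative maximum of F350/F330, checked by Hill fit. ΔTi was treated versus untreated, with ≥3 repeats.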

mVDAC1 wild-type [2] = target: T1, mVDAC1 wild-type; test: Thermal denaturation; format: binding; details: mean ± SEM n=3; for Temperature denaturation inflection point (Ti) shift: mVDAC1 0.9 mg/mL in LDAO, VA molecule 1 mM vs DMF 0.5%; for Inflection temperature T(i), WT: small molecule 1 mM in DMF
Outline: as §2

[3] = system: iCCA patient-derived 2D cells; test: MTT viability of patient-derived 2D cells; format: cell-based, human; details: 72 h exposure, 2μM
Outline: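 Primary 2D cells came from iCCA patient biopsies, with paired non-tumour cells as control. Cells were grown in DMEM/F-12 with 10% FBS and 1% pen/strep. They were seeded at 5.000 cells/well, treated 3 days later with test compound at 2 μM for 72 h, and scored by MTT absorbance. n = 3.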

mVDAC1 R218Y = mVDAC1 R218Y (Mus musculus, UniProt Q60932, R231Y); test: Thermal denaturation; format: binding; details: small molecule 1 mM in DMF; mean ± SEM n=3
Outline: as §2

NIH-3T3 = test: Cell viability MTT assay; format: cell-based; details: Mus musculus, NIH3T3, 48 h, read-out: Half the effective dose (EC50), cell viability
Outline: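 NIH-3T3 kept in high-glucose DMEM with 10% calf serum and penicillin/streptomycin at 37°C, 5% CO₂, used at 70–80% confluency. Seeded 10.000 cells/well, treated 24 h later with a concentration range of test compound for 48 h. MTT added (final 5 mg/ml), 3 h at 37°C, formazan dissolved in DMSO, absorbance 590 nm. n = 3, mean ± SEM; EC50 by nonlinear regression.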

mVDAC1 N238K [4] = target: T2, mVDAC1 N238K (Mus musculus, UniProt Q60932, N251K); test: Thermal denaturation; format: binding; details: small molecule 1 mM in DMF; mean ± SEM n=3
Outline: as §2

mVDAC1 K236A [5] = target: T3, mVDAC1 K236A (Mus musculus, UniProt Q60932, K249A); test: Fluorescence polarization NADH competition assay; format: binding; details: apparent KD, NADH 5 μM, protein 7 μM, mean ± SEM n=3
Outline: (§3)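 This is an FP competition assay. Refolded, SEC-purified recombinant mVDAC1 (7 μM) was preloaded with 5 μM NADH and titrated with increasing test compound. Buffer was 20 mM Tris, 50 mM NaCl, 0.1% LDAO, pH 8.0. FP was computed from parallel and perpendicular intensities. Apparent KD came from a Hill fit of FP against compound concentration, run in triplicate.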

mVDAC1 = mVDAC1 (Mus musculus, UniProt Q60932); test: 19F NMR protein-ligand interaction experiment; format: binding; details: compound 100 μM in LDAO buffer, with 5 μM mVDAC1
Outline: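 Recombinant mouse VDAC1 was expressed in E. coli M15, refolded from inclusion bodies into LDAO and purified by SEC. Test compound was used at 100 μM final in 20 mM Tris-HCl, 50 mM NaCl, 0.1% LDAO, pH 8.0, with or without 5 μM VDAC1. 19F spectra were taken at 298 K: 0.56 s acquisition, 1 s inter-scan delay, 256 scans, 2 Hz exponential broadening.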

mVDAC1 K236A [6] = target: T3, mVDAC1 K236A; test: Thermal denaturation; format: binding; details: small molecule 1 mM in DMF; mean ± SEM n=3
Outline: as §2

mVDAC1 F18A = mVDAC1 F18A (Mus musculus, UniProt Q60932, F31A); test: Thermal denaturation; format: binding; details: small molecule 1 mM in DMF; mean ± SEM n=3
Outline: as §2

mVDAC1 N207R = mVDAC1 N207R (Mus musculus, UniProt Q60932, N220R); test: Thermal denaturation; format: binding; details: small molecule 1 mM in DMF; mean ± SEM n=3
Outline: as §2

mVDAC1 wild-type [7] = target: T1, mVDAC1 wild-type; test: Fluorescence polarization NADH competition assay; format: binding
Outline: as §3

mVDAC1 N238R = mVDAC1 N238R (Mus musculus, UniProt Q60932, N251R); test: Thermal denaturation; format: binding; details: small molecule 1 mM in DMF; mean ± SEM n=3
Outline: as §2

mVDAC1 N238K [8] = target: T2, mVDAC1 N238K; test: Fluorescence polarization NADH competition assay; format: binding
Outline: as §3

T2 sequence (Q60932 14-296 N251K): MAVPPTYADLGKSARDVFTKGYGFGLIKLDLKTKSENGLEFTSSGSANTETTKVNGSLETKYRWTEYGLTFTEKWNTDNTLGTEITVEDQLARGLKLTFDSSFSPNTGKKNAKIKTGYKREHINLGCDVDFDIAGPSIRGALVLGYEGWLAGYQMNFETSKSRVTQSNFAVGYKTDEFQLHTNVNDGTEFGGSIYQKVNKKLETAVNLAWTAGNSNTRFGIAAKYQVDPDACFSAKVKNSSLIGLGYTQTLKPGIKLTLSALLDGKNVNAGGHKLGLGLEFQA
Sequence of mVDAC1 N207R (Q60932 14-296 N220R): as the sequence (Q60932 14-296 N251K) above, with N207R, K238N counted along it
Sequence of mVDAC1 R218Y (Q60932 14-296 R231Y): as the sequence (Q60932 14-296 N251K) above, with R218Y, K238N counted along it
T1 sequence (Q60932 14-296): as the sequence (Q60932 14-296 N251K) above, with K238N counted along it
Sequence of mVDAC1 (Q60932 14-296): as the sequence (Q60932 14-296 N251K) above, with K238N counted along it
Sequence of mVDAC1 F18A (Q60932 14-296 F31A): as the sequence (Q60932 14-296 N251K) above, with F18A, K238N counted along it
T3 sequence (Q60932 14-296 K249A): as the sequence (Q60932 14-296 N251K) above, with K236A, K238N counted along it
Sequence of mVDAC1 N238R (Q60932 14-296 N251R): as the sequence (Q60932 14-296 N251K) above, with K238R counted along it
Sequence of mVDAC1 N238F (Q60932 14-296 N251F): as the sequence (Q60932 14-296 N251K) above, with K238F counted along it

SMILES: Nc1ccn([C@@H]2O[C@H](CO)[C@@H](O)C2(F)F)c(=O)n1 [GMB, gemcitabine, reference compound]
effect on viability of non-tumor organoids (non-tumor (NT) organoids): significant efficacy
effect on viability of iCCA organoids (Tumor (iCCA) organoids): significant efficacy

SMILES: NC(=O)C1=CN([C@@H]2O[C@H](COP(=O)(O)OP(=O)(O)OC[C@H]3O[C@@H](n4cnc5c(N)ncnc54)[C@H](O)[C@@H]3O)[C@@H](O)[C@H]2O)C=CC1 [NADH]
Kd (mVDAC1 wild-type [1]): 6.8 ± 0.06 µM

SMILES: CC(=O)N(c1nc(COC(=O)c2ccsc2)cs1)c1ccccc1F [VA-D10, [2-(N-acetyl-2-fluoroanilino)-1,3-thiazol-4-yl]methyl thiophene-3-carboxylate]
Inflection temperature T(i), N238F (mVDAC1 N238F): 63.3 ± 0.1 °C
Temperature denaturation inflection point (Ti) shift (mVDAC1 wild-type [2]): +4.9 ± 0.1 °C
Inflection temperature T(i), WT (mVDAC1 wild-type [2]): 60.5 ± 0.1 °C
reduction in iCCA cell viability [3]: about 50%
Inflection temperature T(i), R218Y (mVDAC1 R218Y): 62.2 ± 0.2 °C
EC50 (NIH-3T3): 160 ± 4 µM
Inflection temperature T(i), N238K (mVDAC1 N238K [4]): 64.4 ± 0.1 °C
Kd (mVDAC1 K236A [5]): 28 ± 0.7 µM
19F resonance change upon VDAC1 binding (mVDAC1): direct binding; also recorded: significantly move their chemical shifts
Inflection temperature T(i), K236A (mVDAC1 K236A [6]): 57.9 ± 0.1 °C
Inflection temperature T(i), F18A (mVDAC1 F18A): 57.3 ± 0.1 °C
Inflection temperature T(i), N207R (mVDAC1 N207R): 62.9 ± 0.1 °C
Kd (mVDAC1 wild-type [7]): 18.5 ± 0.2 µM
Inflection temperature T(i), N238R (mVDAC1 N238R): 63.1 ± 0.1 °C
effect on viability of iCCA organoids (Tumor (iCCA) organoids): reduce cell viability of iCCA organoids in a dose-dependent manner
EC50 (Tumor (iCCA) organoids): 25 ± 6 µM
Kd (mVDAC1 N238K [8]): 10.7 ± 0.1 µM

More lines, main results first:

Inflection temperature T(i), N238F (mVDAC1 N238F): 64.0 ± 0.1 °C
Temperature denaturation inflection point (Ti) shift (mVDAC1 wild-type [2]): +4.6 ± 0.1 °C
Inflection temperature T(i), WT (mVDAC1 wild-type [2]): 60.2 ± 0.1 °C
Inflection temperature T(i), R218Y (mVDAC1 R218Y): 62.3 ± 0.1 °C
Inflection temperature T(i), N238K (mVDAC1 N238K [4]): 64.0 ± 0.1 °C
Kd (mVDAC1 K236A [5]): 26.4 ± 0.4 µM
Inflection temperature T(i), K236A (mVDAC1 K236A [6]): 57.3 ± 0.1 °C
Inflection temperature T(i), F18A (mVDAC1 F18A): 58.0 ± 0.1 °C
Inflection temperature T(i), N207R (mVDAC1 N207R): 63.2 ± 0.1 °C
Kd (mVDAC1 wild-type [7]): 18.7 ± 0.3 µM
Inflection temperature T(i), N238R (mVDAC1 N238R): 62.5 ± 0.1 °C
EC50 (Tumor (iCCA) organoids): 15 ± 2 µM
Kd (mVDAC1 N238K [8]): 15.2 ± 0.1 µM
SMILES: O=C(CC(O)(c1nc2ccccc2s1)C(F)(F)F)c1cccc(Br)c1 (stereo not drawn) [VA-C1, 3-(1,3-benzothiazol-2-yl)-1-(3-bromophenyl)-4,4,4-trifluoro-3-hydroxybutan-1-one]
reduction in iCCA cell viability [3]: about 50%
EC50 (NIH-3T3): 146 ± 3 µM
19F resonance change upon VDAC1 binding (mVDAC1): direct binding; also recorded: reduction and broadening of its peak
effect on viability of iCCA organoids (Tumor (iCCA) organoids): reduce cell viability of iCCA organoids in a dose-dependent manner

Inflection temperature T(i), N238F (mVDAC1 N238F): 63.2 ± 0.1 °C
Temperature denaturation inflection point (Ti) shift (mVDAC1 wild-type [2]): +4.6 ± 0.1 °C
Inflection temperature T(i), WT (mVDAC1 wild-type [2]): 60.2 ± 0.1 °C
Inflection temperature T(i), R218Y (mVDAC1 R218Y): 61.6 ± 0.1 °C
Inflection temperature T(i), N238K (mVDAC1 N238K [4]): 63.8 ± 0.1 °C
Kd (mVDAC1 K236A [5]): 28.8 ± 0.2 µM
Inflection temperature T(i), K236A (mVDAC1 K236A [6]): 57.0 ± 0.1 °C
Inflection temperature T(i), F18A (mVDAC1 F18A): 58.1 ± 0.1 °C
Inflection temperature T(i), N207R (mVDAC1 N207R): 63.0 ± 0.1 °C
Kd (mVDAC1 wild-type [7]): 18.7 ± 0.6 µM
Inflection temperature T(i), N238R (mVDAC1 N238R): 61.8 ± 0.1 °C
Kd (mVDAC1 N238K [8]): 14.9 ± 0.5 µM
SMILES: Cc1ccc(C(=O)OCC(=O)N=c2sccn2Cc2ccccc2Cl)s1 [VA-C6, [2-[[3-[(2-chlorophenyl)methyl]-1,3-thiazol-2-ylidene]amino]-2-oxoethyl] 5-methylthiophene-2-carboxylate]
EC50 (NIH-3T3): 127 ± 4 µM

Inflection temperature T(i), N238F (mVDAC1 N238F): 63.1 ± 0.1 °C
Temperature denaturation inflection point (Ti) shift (mVDAC1 wild-type [2]): +4.7 ± 0.1 °C
Inflection temperature T(i), WT (mVDAC1 wild-type [2]): 60.2 ± 0.1 °C
Inflection temperature T(i), R218Y (mVDAC1 R218Y): 62.3 ± 0.1 °C
Inflection temperature T(i), N238K (mVDAC1 N238K [4]): 64.5 ± 0.1 °C
Kd (mVDAC1 K236A [5]): 24.2 ± 0.6 µM
Inflection temperature T(i), K236A (mVDAC1 K236A [6]): 57.9 ± 0.1 °C
Inflection temperature T(i), F18A (mVDAC1 F18A): 57.2 ± 0.1 °C
Inflection temperature T(i), N207R (mVDAC1 N207R): 62.9 ± 0.1 °C
Kd (mVDAC1 wild-type [7]): 15.9 ± 0.7 µM
Inflection temperature T(i), N238R (mVDAC1 N238R): 63.1 ± 0.1 °C
Kd (mVDAC1 N238K [8]): 13.1 ± 0.4 µM
SMILES: O=C1C(=Cc2ccc(Cl)cc2)CSc2ccccc21 [VA-D11, 3-[(4-chlorophenyl)methylidene]thiochromen-4-one]
EC50 (NIH-3T3): 118 ± 3 µM
